# Screening results as filed in PubChem BioAssay.
# Granule exo inh: blocks lytic granule exocytosis; TALL-104 LAMP-1 surface exposure, flow cytometry; cells stimulated with thapsigargin and PMA; inhibition, % at 10 µM; actives 0.66% (n = 360,000); AID 651702;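 active means inhibition above about 55%, limit read from the data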
# T cell modulator: modulates CD8 T cell binding to vesicles. response (vesicle binding), % at 7 µM. actives 0.068% (n = 330,000). AID 2052. 2C CD8+ T cell-vesicle binding, flow cytometry; stronger effect = lower value;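 active means response, share of CD8 T cells binding vesicles, and their 90th percentile fluorescence all below set limits, cut at about 80% in these data, passing the limit was not always enough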;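 further: values below 100% mean blocked vesicle binding to the CD8+ T cells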
#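 Also added: QL9-peptide-loaded Drosophila micro-vesicles bearing Ld, ICAM-1 and B7-1; Test system: purified 2C TCR transgenic mouse naive CD8+ T cells; Measured by: cytometric PE anti-B7-1 and Alexa647 anti-CD8 signals after 1% paraformaldehyde fixation; Timing: binding step 1.5 h, 37 °C, antibody labelling 20 min, ice.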
# MPTP block: blocks calcium-induced mitochondrial swelling; isolated mouse mitochondria, Ca2+ swelling absorbance, 30 min; actives 1.4% (n = 360,000); inhibition, % at 10 µM;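 active means inhibition of 50% or more, scaled per plate between neutral and stimulator controls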
# V-ATPase pHluor: alters yeast V-ATPase proton transport. AID 504577. S. cerevisiae, pHLuorin cytosolic pH fluorescence. response, % at 10 µM. actives 0.37% (n = 350,000); in the data active means response mostly above about 7.3%, no sharp cut-off; inactive means mostly below about 5.4%; further: actives read high
# Beta2AR agonist: agonists of human beta-2 adrenergic receptor inducing internalization; P07550; Am2.2-beta2AR cells, FAP receptor internalization, flow cytometry; response, % (no concentration beside the values); actives 0.43% (n = 340,000); AID 504454;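 active means response above a set limit, near 3 SD of response in nonfluorescent compounds, cut at about 42% in these data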
# Target sequence (P07550 whole entry, looked up): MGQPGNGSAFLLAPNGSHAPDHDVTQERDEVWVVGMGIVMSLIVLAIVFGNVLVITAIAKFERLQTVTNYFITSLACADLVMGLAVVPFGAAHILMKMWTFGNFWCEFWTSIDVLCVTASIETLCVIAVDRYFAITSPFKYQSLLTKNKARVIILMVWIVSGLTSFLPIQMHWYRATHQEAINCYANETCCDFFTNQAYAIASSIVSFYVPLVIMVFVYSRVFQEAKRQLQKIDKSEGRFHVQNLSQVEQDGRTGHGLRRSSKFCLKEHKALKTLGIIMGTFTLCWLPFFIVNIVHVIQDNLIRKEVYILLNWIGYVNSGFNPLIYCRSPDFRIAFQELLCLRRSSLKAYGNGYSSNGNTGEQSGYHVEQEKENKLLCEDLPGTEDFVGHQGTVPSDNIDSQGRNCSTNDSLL
# rCAG RNA binder: molecules binding r(CAG) RNA repeats; r(CAG) RNA repeat, TO-PRO-1 dye displacement fluorescence; inhibition, % at 3 µM; actives 1.3% (n = 370,000); AID 651821;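 active means inhibition above the plate cutoff, the mean of all test compounds on that plate plus 3 SD, cut at about 35% in these data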;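 further: higher means more dye released from RNA so lower well fluorescence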
# MPTP counter: membrane potential counter-screen of mitochondrial pore inhibitors. shares compounds with MPTP block. isolated mitochondria, Rhodamine 123 fluorescence. inhibition, % at 10 µM. actives 78% (n = 5,000); in the data active means inhibition above about 22%
# MPTP swell DR: MPTP inhibition, dose response swelling confirmation; shares compounds with MPTP block; isolated mitochondria swelling, absorbance; IC50, µM; actives 58% (n = 780); AID 651561; in the data active means IC50 below about 20 µM
# MPTP cs DR: counter-screen for mitochondrial permeability transition pore inhibitors, dose response; shares compounds with MPTP block; isolated mitochondria counterscreen, fluorescence read-out; IC50, µM; actives 49% (n = 780); AID 651564; in the data active means IC50 below about 80 µM
# Numbers stand for hits; i = inactive; nt = not tested or not shown. An excerpt weighted towards active compounds, which were near 3.8% of everything screened.
SMILES,Granule exo inh,T cell modulator,MPTP block,V-ATPase pHluor,Beta2AR agonist,rCAG RNA binder,MPTP counter,others
COC(=O)c1ccc(/C(O)=C(\C#N)c2nc3ccccc3s2)cc1,i,i,74,i,i,i,53,
COC(=O)[C@]12C[C@H](CC(=O)NCC34CC5CC(CC(C5)C3)C4)C(=O)N(Cc3ccco3)C1=C[C@H](C1CCCC1)O[C@@H]2C,nt,nt,nt,nt,nt,i,nt,
CCOc1ccc2nc(N3C(=O)/C(=C/c4ccc(Cl)cc4)NC3=S)sc2c1,i,nt,92,i,i,i,i,
CCOC(=O)CC[C@@]1(C(=O)OCC)C[C@@H](CC(=O)NCC23CC4CC(CC(C4)C2)C3)C(=O)N2CCCC=C21,nt,nt,nt,nt,nt,i,nt,
CC(C)COC(=O)NCCOC(=O)Nc1cccc(Cl)c1,i,i,102,i,i,i,100,
C=CC[n+]1ccc(/C=C2\C=Cc3cc(C)ccc3N2CC)c2ccccc21,i,nt,102.0,i,i,nt,75.9,
CCCOc1ccc(C(=O)NNC(=S)NC(=O)c2cc(-c3ccc(Cl)cc3)nc3ccccc23)cc1,i,i,93,i,i,i,20,
Cc1cc(/C=N/n2cnnc2)c(C)n1-c1ccccc1,i,i,i,i,i,i,nt,
Fc1cccc(Nc2nc(-c3ccncc3)nc3ccccc23)c1,i,i,85,i,i,i,85,
N#C/C(=C(/O)c1ccc2c(c1)OCO2)c1nc2cc(C(F)(F)F)ccc2s1,i,i,84.3,i,i,i,93.7,
COc1ccc(CN2CCc3c([nH]c4ccccc34)C2)cc1Br,i,i,i,i,i,i,nt,
C=CCn1cc(/C=N/Nc2nc3ccccc3[nH]2)c2ccccc21,i,i,63,i,i,i,i,
Nc1nc2ccccc2n1CCOc1ccccc1Cl,i,i,74,i,i,i,i,MPTP swell DR=9;MPTP cs DR=27
O=C(CCCCCCN1C(=O)c2ccccc2C1=O)Nc1nccs1,i,i,66,i,i,i,i,MPTP swell DR=i;MPTP cs DR=i
CC1(c2ccc3ccccc3c2)NC(=O)N(CC(=O)N2CCN(Cc3ccc(C#N)cc3)CC2)C1=O (configuration not stated),i,nt,57,i,i,nt,65,
O=C(Nc1cccnc1)Nc1cccc([N+](=O)[O-])c1,i,i,62.1,i,i,i,88.5,
CCN(CC)S(=O)(=O)c1ccc(Oc2ccccc2)c(N)c1,i,i,i,i,i,i,nt,
COC(=O)CCN(Cc1ccc(OC)cc1OC)S(=O)(=O)c1ccccc1Br,nt,nt,nt,nt,nt,i,nt,
CCOC(=O)c1cc2c(C)n(-c3ccc(C)cc3)c(C)c2ccc1=O,i,i,82,i,i,i,35,
O=C(CSc1nnc(-c2cccnc2)n1-c1ccc(Cl)cc1)c1ccc2ccccc2c1,nt,nt,nt,nt,nt,i,nt,
COc1ccc(/C=N\NC(=O)c2ccc([N+](=O)[O-])cc2)cc1COc1c(F)c(F)cc(F)c1F,i,i,i,i,i,i,nt,
O=C(Nc1ccccc1)Nc1cc(Cl)cc(Cl)c1,i,i,101.4,i,i,i,100.4,
Cc1cccc(C(=O)Nc2c(-c3ccccc3)nc3ncccn23)c1,nt,nt,nt,nt,nt,i,nt,
CC(C)n1ncc2c(C(=O)Nc3cccc(C#N)c3)cc(C3CC3)nc21,i,i,73,i,i,i,85,
Cc1[nH]n(-c2ccccc2)c(=O)c1C(c1ccccc1[N+](=O)[O-])C(C#N)C#N (configuration not stated),i,i,i,i,i,i,nt,
O=C(Nc1cccc([N+](=O)[O-])c1)c1ccc2nc(N3C(=O)CCC3=O)sc2c1,i,i,i,i,i,i,nt,
O=C(CSc1n[nH]c(-c2ccco2)n1)Nc1ccccc1F,i,i,i,i,i,i,nt,
CCOC(=O)[C@]12CCCC3=C1N(CCC3)C(=O)[C@@H](CC(=O)NCCC(C)C)C2,nt,nt,nt,nt,nt,i,nt,
c1cc(-c2nnc3n2N=C(c2ccc4c(c2)OCO4)CS3)ccn1,nt,nt,nt,nt,nt,i,nt,
CCOP(=O)(OCC)C(NC(=O)Nc1ccc(C)c(Cl)c1)c1ccccc1 (configuration not stated),i,i,84,i,i,i,84,
